Assay [1] in a line: Antiproliferative activity against human KBVIN cells expressing P-glycoprotein after 3 days by sulforhodamine B assay. Format: functional. Conditions: 72 h, read-out: ED50 (the source's name). A digest of the protocol: (§1)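 Cells were seeded from freshly trypsinized suspensions at 1500–7500 cells/well and dosed from DMSO-diluted stock. After 3 days of culture, attached cells were fixed with cold 50% TCA and stained with 0.4% SRB. Bound dye was solubilized and absorbance read at 562 nm. ED50 is the concentration giving 50% growth reduction versus untreated cells, averaged from at least three independent determinations. Cells were grown in RPMI-1640 with 25 mM HEPES, 10% FBS and kanamycin.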
In general terms: The SRB assay estimates cell density from bound dye.

The test system of assay [2] is MCF7. Description: Antiproliferative activity against human MCF7 cells after 3 days by sulforhodamine B assay. Format: functional. Particulars: MCF7, 72 h, read-out: ED50 (the source's name).
Assay [3] relates to HCT-8. As to the kind of experiment: Antiproliferative activity against human HCT8 cells after 3 days by sulforhodamine B assay. Format: functional. Conditions: HCT-8, 72 h, read-out: ED50 (the source's name). The procedure, abridged:
as §1

The subject of assay [4] is KB. As to the kind of experiment: Antiproliferative activity against human KB cells after 3 days by sulforhodamine B assay. Format: functional. Conditions: 72 h, read-out: ED50 (the source's name). A digest of the protocol: as §1
In assay [5] the test system is PC-3. As to the kind of experiment: Antiproliferative activity against human PC3 cells after 3 days by sulforhodamine B assay. Format: functional. Conditions: for EC50: PC-3, 72 h, read-out: ED50 (the source's name). A digest of the protocol:
as §1

Assay [6] concerns A549. Description: Antiproliferative activity against human A549 cells after 3 days by sulforhodamine B assay. Format: functional. Particulars: A549, 72 h, read-out: ED50 (the source's name). A digest of the protocol: as §1
The subject of assay [7] is HepG2. As to the kind of experiment: Antiproliferative activity against human HepG2 cells after 3 days by sulforhodamine B assay. Format: functional. Conditions: for EC50: HepG2, 72 h, read-out: ED50 (the source's name). A digest of the protocol: as §1
Assay [8] has as its system 1A9. As to the kind of experiment: Antiproliferative activity against human 1A9 cells after 3 days by sulforhodamine B assay. Format: functional. Particulars: 1A9, 72 h, read-out: ED50 (the source's name). A digest of the protocol: as §1
Assay [9] can be described thus: Effect on cyclinB mRNA expression in human CL1-5 cells at 0.05 ug/ml after 24 hrs by RT-PCR relative to DMSO control. Format: functional.
Assay [10] in a line: Effect on NEK2A mRNA expression in human CL1-5 cells at 0.05 ug/ml after 24 hrs by Affymetrix GeneChip microarray relative to DMSO control.
Assay [11] can be described thus: Effect on securin mRNA expression in human CL1-5 cells at 0.05 ug/ml after 24 hrs by RT-PCR relative to DMSO control. Format: functional.
A short description of assay [12]: Effect on MAD2 mRNA expression in human CL1-5 cells at 0.05 ug/ml after 24 hrs by RT-PCR relative to DMSO control. Format: functional.
Assay [13] in a line: Effect on KNSL1 mRNA expression in human CL1-5 cells at 0.05 ug/ml after 24 hrs by RT-PCR relative to DMSO control. Format: functional.
Assay [14] can be described thus: Effect on dynactin mRNA expression in human CL1-5 cells at 0.05 ug/ml after 24 hrs by RT-PCR relative to DMSO control. Format: functional.
Assay [15] in a line: Effect on separase mRNA expression in human CL1-5 cells at 0.05 ug/ml after 24 hrs by RT-PCR relative to DMSO control. Format: functional.
Assay [16] in a line: Antiproliferative activity against human CL1-5 cells. Format: functional. Conditions: read-out: ED50 (the source's name).
Assay [17] is described as follows: Effect on dynein1 mRNA expression in human CL1-5 cells at 0.05 ug/ml after 24 hrs by RT-PCR relative to DMSO control. Format: functional.
Assay [18] is described as follows: Effect on CDK1 mRNA expression in human CL1-5 cells at 0.05 ug/ml after 24 hrs by Affymetrix GeneChip microarray relative to DMSO control.
Assay [19] in a line: Effect on Aurora B mRNA expression in human CL1-5 cells at 0.05 ug/ml after 24 hrs by Affymetrix GeneChip microarray relative to DMSO control.
Assay [20] in a line: Upregulation of MAD2L1 transcript in human CL1-5 cells at 0.05 ug/ml after 24 hrs by semi-quantitative RT-PCR. Format: functional, cell-based. A digest of the protocol:
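CL1-5 cells were seeded at 2.5×10^5 per 60 mm dish and grown 48 h in RPMI with 10% FBS at 37 °C in 5% CO2. Cells then received DMSO or 0.05 μg/mL compound for 24 h. Total RNA was extracted with TRIzol and MAD2L1 was amplified by RT-PCR, with Gβ-like as the control transcript, and bands were compared on gel.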

A short description of assay [21]: Effect on Aurora A mRNA expression in human CL1-5 cells at 0.05 ug/ml after 24 hrs by Affymetrix GeneChip microarray relative to DMSO control.
Assay [22] can be described thus: Effect on MAD1 mRNA expression in human CL1-5 cells at 0.05 ug/ml after 24 hrs by RT-PCR relative to DMSO control. Format: functional.

The structures appear in SMILES notation. Activity calls are given as the source filed them. The calls are words filed in the database; no cut-off is given here.

Take `CCCC1=C(OCCC(C)C)C(CCC)(CCC)C(=O)/C(=C(O)\C=C\c2ccccc2)C1=O`: the EC50 in assay [1] came out at 19.2 µM; in [2] it was 9.1 µM; in [3] it was 15.3 µM; in assay [4] it was 10.6 µM; in assay [5], 17 µM; in [6], 11.3 µM. In assay [7], the EC50 amounted to 15.5 µM.

Take `CCCCOC1=C(CCC)C(=O)/C(=C(O)/C=C/c2ccccc2)C(=O)C1(CCC)CCC`: the EC50 in assay [1] worked out at 8.9 µM; in [2], 5.3 µM; in assay [3], 8.7 µM; in assay [4], 8 µM; in [5] it was 9.6 µM; in assay [6], 7.1 µM. For the same compound, the EC50 in [7] worked out at 8 µM.

Turning to `CC(=O)O[C@H]1C(=O)[C@@]2(C)[C@H]([C@H](OC(=O)c3ccccc3)[C@]3(O)C[C@H](OC(=O)[C@H](O)[C@@H](NC(=O)c4ccccc4)c4ccccc4)C(C)=C1C3(C)C)[C@]1(OC(C)=O)CO[C@@H]1C[C@@H]2O` [PACLITAXEL], the EC50 is more than 0.1 µM in assay [1]; more than 0.1 µM in [2]; more than 0.1 µM in [3]; 0.00209 µM in [8]; 0.00287 µM in assay [4]; 0.00887 µM in [5]. Besides, the EC50 in assay [6] was 0.00256 µM; in assay [7], more than 0.1 µM.

Turning to `CCCOC1=C(CCC)C(=O)/C(=C(O)/C=C/c2ccc(I)cc2)C(=O)C1(CCC)CCC`, the EC50 in assay [1] came out at 6.2 µM; in assay [2] it was 5.1 µM; in assay [3] it was 7.8 µM; in assay [4], 6.4 µM; in assay [5], 9.6 µM; in assay [6] it was 8.2 µM. For the same compound, the EC50 in assay [7] stood at 7.3 µM.

As for `CCCC1=C(OCC)C(CCC)(CCC)C(=O)/C(=C(O)\C=C\c2ccccc2)C1=O`, the EC50 in assay [1] came to 3.5 µM; in assay [2], 2.6 µM; in [3] it was 5.6 µM; in assay [8], 4.3 µM; in assay [4], 6.4 µM; in assay [5] it was 12.5 µM. The EC50 in assay [6] is 4.6 µM; in assay [7] it was 11.2 µM.

With `CC[C@]1(O)C[C@H]2CN(CCc3c([nH]c4ccccc34)[C@@](C(=O)OC)(c3cc4c(cc3OC)N(C=O)[C@H]3[C@@](O)(C(=O)OC)[C@H](OC(C)=O)[C@]5(CC)C=CCN6CC[C@]43[C@@H]65)C2)C1` [VINCRISTINE], the EC50 in [1] was more than 0.1 µM; in assay [2] it was 0.0121 µM; in assay [3] it was 0.0242 µM; in [4], 0.0024 µM; in assay [5], 0.0121 µM; in assay [6], 0.0048 µM. Moreover, in [7], the EC50 was 0.0029 µM.

For `CCCC1=C(OC)C(CCC)(CCC)C(=O)/C(=C(O)\C=C\c2ccccc2)C1=O`, the EC50 in [1] is 3.4 µM; in [3], 3.5 µM; in [8] it was 3.7 µM; in assay [4], 4.6 µM; in [5] it was 8.2 µM; in [6], 3.6 µM.

Regarding `COC1=C(CCC(C)C)C(=O)/C(=C(O)/C=C/c2ccccc2)C(=O)C1(CCC(C)C)CCC(C)C`, the EC50 in assay [1] worked out at 20.3 µM; in [2] it was 25.2 µM; in [3], 13 µM; in [8], 16.3 µM; in assay [4], 17.5 µM; in assay [6], 18.4 µM. Further, the ED50 result in [5] and in [7] was “inactive” in each case.

Take `COC1=C(CC(C)C)C(=O)/C(=C(O)/C=C/c2ccccc2)C(=O)C1(CC(C)C)CC(C)C`: the EC50 in assay [1] turned out to be 8.2 µM; in [2] it was 3.7 µM; in [3], 7.5 µM; in [8], 8 µM; in assay [4] it was 7.9 µM; in [5], 12.4 µM. Also, the values for the EC50 in assay [6] and in assay [7] were 4.4 µM and 14.5 µM, respectively.

As for `CCCC1=C(OC)C(CCC)(CCC)C(=O)/C(=C(O)\C=C\c2ccc(I)cc2)C1=O`, the EC50 in assay [1] is 1.4 µM; in [2] it was 1.8 µM; in [3] it was 1.1 µM; in assay [8], 1.8 µM; in assay [4], 1.5 µM; in assay [5], 2.8 µM. In addition, the figures for the EC50 in assay [6] and in assay [7] were 1.4 µM and 2.4 µM, respectively.

Regarding `CCCC1=C(OCC(C)C)C(CCC)(CCC)C(=O)/C(=C(O)\C=C\c2ccccc2)C1=O`, the EC50 came to 4.1 µM in [1]; 4.4 µM in [2]; 8 µM in [3]; 6.9 µM in assay [8]; 4.8 µM in assay [4]; 12.2 µM in assay [5]. Besides, the figures for the EC50 in assay [6] and in assay [7] were 1.7 µM and 13.4 µM, respectively.

As for `CCCC1(CC=C(C)C)C(=O)C(C(=O)/C=C/c2ccccc2)=C(O)C(CCC)(CCC)C1=O` (stereo not drawn), the EC50 worked out at 7.3 µM in [1]; 5.8 µM in assay [2]; 6.7 µM in [3]; 8.2 µM in assay [4]; 8.4 µM in assay [5]; 7.1 µM in assay [6]. In assay [7], the EC50 amounted to 6.4 µM.

Turning to `CCCC1=C(OC)C(CCC)(CCC)C(=O)/C(=C(O)\C=C\c2ccc(Br)cc2)C1=O`, the “fold change (FC)” value in assay [9], in assay [10], in assay [11], in assay [12], in [13] and in [14] was 2 each time. The “fold change (FC)” value in assay [15], in assay [17], in assay [18], in assay [19], in assay [21] and in assay [22] was 2 throughout. Further, the EC50 was 1.8 µM in assay [1]; 2.6 µM in [3]; 0.11 µM in assay [16]; 1.9 µM in [8]; 1.8 µM in assay [4]; 4.7 µM in [5]. Besides, the EC50 in assay [6] stood at 2 µM. For the same compound, the result in assay [20] was Active.

Take `CCCOC1=C(CCC)C(=O)/C(=C(O)/C=C/c2ccccc2)C(=O)C1(CCC)CCC`: the EC50 came out at 2.4 µM in assay [1]; 1.6 µM in assay [2]; 2.6 µM in assay [3]; 2 µM in assay [8]; 2.7 µM in assay [4]; 8.6 µM in assay [5]. The figures for the EC50 in assay [6] and in [7] were 1.9 µM and 8.3 µM, respectively.

For `COC1=C(C)C(O)=C(C(=O)/C=C/c2ccccc2)C(=O)C1(C)C` [DESMOSDUMOTIN C], the EC50 is 9.6 µM in assay [1]; 11.8 µM in [3]; 11.2 µM in [8]; 12.8 µM in [4]; 35.6 µM in [5]; 11.2 µM in assay [6].

On to `COC1=C(CC=C(C)C)C(=O)/C(=C(O)/C=C/c2ccccc2)C(=O)C1(CC=C(C)C)CC=C(C)C` [3,3,5-TRIPRENYLDESMOSDUMOTIN C], for which the EC50 in [1] stood at 8.9 µM; in assay [2], 8.2 µM; in assay [3], 13.7 µM; in [4] it was 13.3 µM; in assay [5], 12.2 µM; in assay [6] it was 10.3 µM. In addition, in assay [7], the EC50 stood at 11.2 µM.

`CCCCC1=C(OC)C(CCCC)(CCCC)C(=O)/C(=C(O)\C=C\c2ccccc2)C1=O`: the EC50 was 8.6 µM in assay [1]; 4.4 µM in assay [2]; 7.8 µM in [3]; 5.9 µM in [8]; 7 µM in assay [4]; 13 µM in assay [5]. Also, the EC50 in assay [6] stood at 6.4 µM; in assay [7], 23.9 µM.

The values are drawn from ChEMBL document CHEMBL1681672, “Antitumor agents 283. Further elaboration of desmosdumotin C analogs as potent antitumor agents: activation of spindle assembly checkpoint as possible mode of action” (2011).
